The results in this text go back to ChEMBL document CHEMBL1667809, “Synthesis and in vitro antibacterial activity of 7-(3-alkoxyimino-5-amino/methylaminopiperidin-1-yl)fluoroquinolone derivatives” (Bioorg Med Chem Lett, 2011).

As a reminder, the MIC is the least concentration at which growth counts as inhibited. As a reminder, the CC50 is the concentration that lowers cell viability or growth by half.

Data set [1] deals with Staphylococcus epidermidis. Nature of the data set: Antibacterial activity against methicillin-resistant Staphylococcus epidermidis 10-5 after 18 to 24 hrs by agar dilution method. It is filed as functional. The method, boiled down: (§1)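 Agar dilution on Petri dishes, each inoculated with 10⁴ cfu. Plates incubated at 35 °C for 18–24 h. MIC taken as the lowest test-compound concentration giving no visible growth on the plate. Reference drugs gemifloxacin, ciprofloxacin and levofloxacin run alongside for comparison.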
(In general: Agar dilution tests growth on a series of plates holding different concentrations.)

A further data set concerns Streptococcus pyogenes. Nature of the data set: Antibacterial activity against Streptococcus hemolyticus 1002 after 18 to 24 hrs by agar dilution method. It is filed as functional. The method, boiled down: (§2)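 Agar dilution on Petri dishes, each inoculated with 10⁴ cfu of the strain and incubated at 35 °C for 18–24 h. MIC read as the lowest compound concentration giving no visible growth on the plate.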

Data set [2] concerns Escherichia coli. Nature of the data set: Antibacterial activity against Escherichia coli ATCC 25922 after 18 to 24 hrs by agar dilution method. It is filed as functional. The method, boiled down:
as §2

A short description of data set [3]: Cytotoxicity against african green monkey Vero cells after 24 hrs. It is filed as cell-based. To be noted: chlorocebus sabaeus. The method, boiled down: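 Vero cells exposed to graded compound concentrations for 24 h, then viability assessed; CC₅₀ derived from the viability data.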
Data set [4] concerns Staphylococcus epidermidis. Kind of data set: Antibacterial activity against methicillin-sensitive Staphylococcus epidermidis 10-4 after 18 to 24 hrs by agar dilution method. It is filed as functional. A digest of the protocol:
as §2

Data set [5] concerns Pseudomonas aeruginosa. Kind of data set: Antibacterial activity against Pseudomonas aeruginosa ATCC 27853 after 18 to 24 hrs by agar dilution method. It is filed as functional. The method, boiled down: as §2
In another data set the test system is Streptococcus pneumoniae. Kind of data set: Antibacterial activity against Streptococcus pneumoniae 1001 after 18 to 24 hrs by agar dilution method. It is filed as functional. A digest of the protocol:
as §2

In data set [6] the test system is Staphylococcus aureus. Kind of data set: Antibacterial activity against methicillin-sensitive Staphylococcus aureus 10-04 after 18 to 24 hrs by agar dilution method. It is filed as functional. A digest of the protocol:
as §2

The test system of data set [7] is Pseudomonas aeruginosa. Kind of data set: Antibacterial activity against Pseudomonas aeruginosa 10-1 after 18 to 24 hrs by agar dilution method. It is filed as functional. The method, boiled down:
as §2

Data set [8] has as its system Escherichia coli. Kind of data set: Antibacterial activity against Escherichia coli 10-02 after 18 to 24 hrs by agar dilution method. It is filed as functional. A digest of the protocol: as §2
A further data set relates to Klebsiella pneumoniae. Kind of data set: Antibacterial activity against Klebsiella pneumoniae 10-1 after 18 to 24 hrs by agar dilution method. It is filed as functional. The method, boiled down:
as §2

Data set [9] deals with Staphylococcus aureus. Nature of the data set: Antibacterial activity against methicillin-resistant Staphylococcus aureus 10-05 after 18 to 24 hrs by agar dilution method. It is filed as functional. A digest of the protocol:
as §1

Data set [10] relates to Staphylococcus aureus. Kind of data set: Antibacterial activity against Staphylococcus aureus ATCC 25923 after 18 to 24 hrs by agar dilution method. It is filed as functional. A digest of the protocol: as §2
In data set [11] the test system is Staphylococcus epidermidis. Nature of the data set: Ratio of compound MIC to GMFX MIC for methicillin-resistant Staphylococcus epidermidis 10-5. It is filed as functional.
Data set [12] deals with Staphylococcus epidermidis. Nature of the data set: Ratio of compound MIC to LVFX MIC for methicillin-resistant Staphylococcus epidermidis 10-5. It is filed as functional.
For data set [13], the system named is Staphylococcus aureus. Nature of the data set: Ratio of compound MIC to GMFX MIC for methicillin-sensitive Staphylococcus aureus 10-04. It is filed as functional.
Data set [14] relates to Staphylococcus aureus. Kind of data set: Ratio of compound MIC to CPFX MIC for methicillin-sensitive Staphylococcus aureus 10-04. It is filed as functional.
In data set [15] the test system is Staphylococcus aureus. Kind of data set: Ratio of compound MIC to LVFX MIC for methicillin-sensitive Staphylococcus aureus 10-04. It is filed as functional.

Values after ≈ are worked out from the molar mass of the structure shown.

Consider `CO/N=C1\CC(N)CN(c2nc3c(cc2F)c(=O)c(C(=O)O)cn3C2CC2)C1` (stereo not given), for which the MIC in data set [1] amounted to 16 µg/mL (≈ 41.1 µM); in the data set with Streptococcus pyogenes, 128 µg/mL (≈ 329 µM); in the data set with Escherichia coli [2], 0.25 µg/mL (≈ 0.642 µM); in data set [4], 2 µg/mL (≈ 5.14 µM); in the data set on Pseudomonas aeruginosa [5], 128 µg/mL (≈ 329 µM); against Streptococcus pneumoniae, 4 µg/mL (≈ 10.3 µM). Besides, the minimum inhibitory concentration (MIC) against Staphylococcus aureus [6] turned out to be 8 µg/mL (≈ 20.5 µM); with Pseudomonas aeruginosa [7], 128 µg/mL (≈ 329 µM); against Escherichia coli [8], 0.25 µg/mL (≈ 0.642 µM); against Klebsiella pneumoniae it was 128 µg/mL (≈ 329 µM); against Staphylococcus aureus [9] it was 128 µg/mL (≈ 329 µM); against Staphylococcus aureus [10] it was 4 µg/mL (≈ 10.3 µM). Moreover, the 50% cytotoxic concentration (CC50) at 24 h in data set [3] came to 822 µM.
Consider `CCO/N=C1\CC(NC)CN(c2nc3c(cc2F)c(=O)c(C(=O)O)cn3C2CC2)C1` (stereo not given), for which the MIC is 16 µg/mL (≈ 38.3 µM) in [1]; over 128 µg/mL with Streptococcus pyogenes; 0.25 µg/mL (≈ 0.599 µM) in the data set with Escherichia coli [2]; 8 µg/mL (≈ 19.2 µM) in data set [4]; 128 µg/mL (≈ 307 µM) in the data set with Pseudomonas aeruginosa [5]; 4 µg/mL (≈ 9.58 µM) against Streptococcus pneumoniae. In addition, the minimum inhibitory concentration (MIC) against Staphylococcus aureus [6] was 4 µg/mL (≈ 9.58 µM); with Pseudomonas aeruginosa [7] it was over 128 µg/mL; against Escherichia coli [8], 0.25 µg/mL (≈ 0.599 µM); against Klebsiella pneumoniae, over 128 µg/mL; against Staphylococcus aureus [9], 8 µg/mL (≈ 19.2 µM); in the data set with Staphylococcus aureus [10], 2 µg/mL (≈ 4.79 µM). In [3], this compound came in with a CC50 at 24 h of 731 µM.
`CCO/N=C1\CC(N)CN(c2c(F)cc3c(=O)c(C(=O)O)cn(C4CC4)c3c2OC(F)F)C1` (stereo not given): the minimal inhibitory concentration (MIC) was 1 µg/mL (≈ 2.13 µM) in [1]; 128 µg/mL (≈ 273 µM) with Streptococcus pyogenes; 0.25 µg/mL (≈ 0.534 µM) in the data set with Escherichia coli [2]; 0.25 µg/mL (≈ 0.534 µM) in data set [4]; 128 µg/mL (≈ 273 µM) in the data set on Pseudomonas aeruginosa [5]; 1 µg/mL (≈ 2.13 µM) against Streptococcus pneumoniae. The MIC in the data set with Staphylococcus aureus [6] is 0.25 µg/mL (≈ 0.534 µM); in the data set with Pseudomonas aeruginosa [7] it was over 128 µg/mL; against Escherichia coli [8], 0.25 µg/mL (≈ 0.534 µM); with Klebsiella pneumoniae, over 128 µg/mL; in the data set on Staphylococcus aureus [9] it was 4 µg/mL (≈ 8.54 µM); in the data set on Staphylococcus aureus [10], 0.5 µg/mL (≈ 1.07 µM). In data set [3], half-maximal cytotoxicity (CC50 at 24 h) was put at 1520 µM. Besides, the Ratio in data set [11] came out at 2; in data set [12], 2; in the data set with Staphylococcus aureus [13], 4; with Staphylococcus aureus [14], 4; in the data set on Staphylococcus aureus [15] it was 4.
As to `CO/N=C1\CC(N)CN(c2c(F)cc3c(=O)c(C(=O)O)cn(C4CC4)c3c2F)C1` (stereo not given), the MIC stood at 8 µg/mL (≈ 19.7 µM) in [1]; 128 µg/mL (≈ 315 µM) against Streptococcus pyogenes; 0.25 µg/mL (≈ 0.615 µM) in the data set on Escherichia coli [2]; 4 µg/mL (≈ 9.84 µM) in data set [4]; 128 µg/mL (≈ 315 µM) in the data set with Pseudomonas aeruginosa [5]; 0.25 µg/mL (≈ 0.615 µM) in the data set on Streptococcus pneumoniae. Besides, the MIC in the data set with Staphylococcus aureus [6] was determined as 0.5 µg/mL (≈ 1.23 µM); against Pseudomonas aeruginosa [7], 128 µg/mL (≈ 315 µM); in the data set on Escherichia coli [8] it was 0.25 µg/mL (≈ 0.615 µM); in the data set on Klebsiella pneumoniae, 128 µg/mL (≈ 315 µM); with Staphylococcus aureus [9] it was 8 µg/mL (≈ 19.7 µM); in the data set on Staphylococcus aureus [10], 0.25 µg/mL (≈ 0.615 µM). For the same compound, the CC50 at 24 h in data set [3] worked out at 739 µM. Moreover, the Ratio in the data set on Staphylococcus aureus [13], in the data set with Staphylococcus aureus [14] and in the data set on Staphylococcus aureus [15] was 4 in each case.
Regarding `CO/N=C1\CC(N)CN(c2c(F)cc3c(=O)c(C(=O)O)cn(C4CC4)c3c2OC(F)F)C1` (stereo not given), the MIC in data set [1] is 8 µg/mL (≈ 17.6 µM); against Streptococcus pyogenes it was over 128 µg/mL; against Escherichia coli [2], 0.25 µg/mL (≈ 0.55 µM); in data set [4], 2 µg/mL (≈ 4.4 µM); against Pseudomonas aeruginosa [5], 128 µg/mL (≈ 282 µM); against Streptococcus pneumoniae, 4 µg/mL (≈ 8.8 µM). Also, the MIC against Staphylococcus aureus [6] was 8 µg/mL (≈ 17.6 µM); against Pseudomonas aeruginosa [7], over 128 µg/mL; in the data set with Escherichia coli [8], 0.25 µg/mL (≈ 0.55 µM); in the data set with Klebsiella pneumoniae, over 128 µg/mL; in the data set with Staphylococcus aureus [9], 128 µg/mL (≈ 282 µM); in the data set on Staphylococcus aureus [10] it was 2 µg/mL (≈ 4.4 µM). Half-maximal cytotoxicity in data set [3] (CC50 at 24 h) was put at 667 µM.
Take `CNC1C/C(=N\OC)CN(c2c(F)cc3c(=O)c(C(=O)O)cn(C4CC4)c3c2F)C1` (stereo not given): the MIC in data set [1] turned out to be 2 µg/mL (≈ 4.76 µM); with Streptococcus pyogenes, 8 µg/mL (≈ 19 µM); against Escherichia coli [2], 0.25 µg/mL (≈ 0.595 µM); in data set [4], 2 µg/mL (≈ 4.76 µM); in the data set with Pseudomonas aeruginosa [5], 8 µg/mL (≈ 19 µM); with Streptococcus pneumoniae, 1 µg/mL (≈ 2.38 µM). Besides, the MIC amounted to 2 µg/mL (≈ 4.76 µM) in the data set with Staphylococcus aureus [6]; 128 µg/mL (≈ 304 µM) against Pseudomonas aeruginosa [7]; 0.25 µg/mL (≈ 0.595 µM) against Escherichia coli [8]; 128 µg/mL (≈ 304 µM) in the data set with Klebsiella pneumoniae; 8 µg/mL (≈ 19 µM) against Staphylococcus aureus [9]; 0.25 µg/mL (≈ 0.595 µM) in the data set with Staphylococcus aureus [10]. The CC50 at 24 h in [3] was determined as 1020 µM. Further, the Ratio in data set [11] and in [12] was 2 throughout.
For the compound `CO/N=C1\CN(c2nc3c(cc2F)c(=O)c(C(=O)O)cn3C2CC2)CC1CN` (stereo not given) [GEMIFLOXACIN], the MIC stood at 8 µg/mL (≈ 20.5 µM) in [1]; 8 µg/mL (≈ 20.5 µM) against Streptococcus pyogenes; 0.015 µg/mL (≈ 0.0385 µM) against Escherichia coli [2]; 0.25 µg/mL (≈ 0.642 µM) in data set [4]; 2 µg/mL (≈ 5.14 µM) with Pseudomonas aeruginosa [5]; 0.008 µg/mL (≈ 0.0205 µM) in the data set with Streptococcus pneumoniae. The MIC against Staphylococcus aureus [6] was determined as 2 µg/mL (≈ 5.14 µM); against Pseudomonas aeruginosa [7], 1 µg/mL (≈ 2.57 µM); against Escherichia coli [8] it was 0.06 µg/mL (≈ 0.154 µM); in the data set with Klebsiella pneumoniae, 32 µg/mL (≈ 82.2 µM); against Staphylococcus aureus [9], 4 µg/mL (≈ 10.3 µM); against Staphylococcus aureus [10], 0.008 µg/mL (≈ 0.0205 µM).
